# Measurements as given in PubChem BioAssay.
# Active and inactive are the calls of the source.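 Rule for the calls, unless noted: active = inhibition of the reporter signal at or above 50%; inactive = inhibition below 50%.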
# Columns and labels:
# [1] = inhibitors of TNFa-induced NFkB p65 translocation, primary screen, imaging, HUVEC, MLSMR starter and 10KST1 sets (AID 438;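 active = inhibition above 20% together with a positive visual image hit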;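 note: compound added about 3h40 before a 20 min TNFalpha stimulation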;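 for inhibition: signal is the nuclear over cytoplasmic p65 intensity ratio per well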); conditions: HUVEC TNFa-induced p65 nuclear translocation; cell count: measured here: nuclei count (cytotoxicity indicator), at 2.08 µM; inhibition: at 2 µM, stronger effect = higher value, 0% TNFa-plus-vehicle, 100% no-TNFa wells
# [2] = reduction of polyQ htt aggregates in cells – imaging, exon1htt(103Q)mCFP cells, high-content imaging, primary screen (AID 483;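 active = visual image review flags a hit and inhibition of aggregation exceeds 20%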;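 note: compound exposure lasted 3 days before fixation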;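 for nuclei count: percent of the per-plate median nuclei count of sample wells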); conditions: exon1htt(103Q)mCFP cell line, aggregate imaging, at 2 µM; inhibition of aggregation: stronger effect = higher value; nuclei count: measured here: cell count, toxicity
# [3] = endothelial E-selectin expression blockers – imaging, HUVEC, immunofluorescence, MLSMR starter and 10KST1 sets, primary screen (AID 487;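 active = visually confirmed hit in the image check and inhibition above 20%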;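 for inhibition: signal is fraction of cell area covered by stained E-selectin grains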;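 for nuclei count: 100% = median nuclei count of all wells on the same plate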); conditions: HUVEC TNFalpha-induced E-selectin immunofluorescence imaging, at 2 µM; inhibition: stronger effect = higher value; nuclei count: measured here: cell number, toxicity
# [4] = molecular target: Voltage-gated potassium channel subunit beta-2 (Rattus norvegicus) (UniProt P62483); test: inhibitors of rat Kvbeta2 reductase activity – biochemical, NADPH fluorescence, primary screen (AID 622;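 active = fluorescence slope higher than the sample average by over 3 SD, cut at about -0.22 in these data, passing the limit was not always enough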;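 note: slope of raw intensity against log time taken from 70 to 1610 s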); conditions: recombinant KvBeta, 4-cyanobenzaldehyde reduction, at 10 µM, stronger effect = higher value
# [5] = molecular target: Voltage-gated potassium channel subunit beta-2 (Rattus norvegicus) (UniProt P62483); test: enhancers of rat Kvbeta2 NADPH turnover – biochemical, NADPH fluorescence, primary screen (AID 623;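 active = NADPH fluorescence slope more negative than the mean of all samples by about 3 SD, 99.7% confidence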;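 note: fluorescence intensity change per second fitted from 20 to 320 s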); conditions: Recombinant KvBeta, NADPH fluorescence decrease slope, 10 min; at 10 µM; stronger effect = lower value
# [6] = molecular target: Muscarinic acetylcholine receptor M4 (Homo sapiens) (UniProt P08173); test: M4-linked GIRK flux change, two-sided – cell-based, HEK293 M4/GIRK, thallium flux, BTC-AM, M4 allosteric agonist project, primary screen (AID 625;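 active = fluorescence slope after compound addition differing from the mean of all tested samples at 99.7% confidence, mostly higher but some lower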;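 note: thallium influx through GIRK channels coupled to M4 in HEK293 cells with BTC-AM dye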); conditions: at 10 µM, actives lie on both sides
# How it was run: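 assay system = HEK293 cells with M4 receptor and GIRK channels | medium = pH 7.3 thallium assay buffer | doses = 10 µM final, single point | timing = cells overnight at 37 °C, BTC-AM loading 1 h, reads 2 min total | signal = BTC-AM fluorescence, 1 Hz kinetic reads | read-out = post-addition slope, 15–24 s, of baseline-normalized fluorescence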
# [7] = blockers of RIG-like receptor reporter activation – cell-based, Sendai virus stimulus, luciferase, 10K MLSCN set, TLR/RLR signaling modifier project, primary screen (AID 602276;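 active = inhibition at or above 50% at 10 µM; inactive = inhibition below 50%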;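 note: firefly luciferase from ISG56 promoter only with Renilla not read in this screen; 0% = Sendai virus plus DMSO and 100% = medium plus DMSO without virus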); conditions: HEK293 RL24 IRF3 luciferase reporter, at 10 µM, stronger effect = higher value
# [8] = TLR3 IRF3 reporter activation blockers – cell-based, poly I:C stimulus, luciferase, 10K MLSCN set, primary screen (AID 602277); conditions: HEK293-TLR3 RL24 IRF3 luciferase reporter, at 10 µM, stronger effect = higher value
# Sequence of Muscarinic acetylcholine receptor M4 (Homo sapiens) (P08173 whole entry, looked up): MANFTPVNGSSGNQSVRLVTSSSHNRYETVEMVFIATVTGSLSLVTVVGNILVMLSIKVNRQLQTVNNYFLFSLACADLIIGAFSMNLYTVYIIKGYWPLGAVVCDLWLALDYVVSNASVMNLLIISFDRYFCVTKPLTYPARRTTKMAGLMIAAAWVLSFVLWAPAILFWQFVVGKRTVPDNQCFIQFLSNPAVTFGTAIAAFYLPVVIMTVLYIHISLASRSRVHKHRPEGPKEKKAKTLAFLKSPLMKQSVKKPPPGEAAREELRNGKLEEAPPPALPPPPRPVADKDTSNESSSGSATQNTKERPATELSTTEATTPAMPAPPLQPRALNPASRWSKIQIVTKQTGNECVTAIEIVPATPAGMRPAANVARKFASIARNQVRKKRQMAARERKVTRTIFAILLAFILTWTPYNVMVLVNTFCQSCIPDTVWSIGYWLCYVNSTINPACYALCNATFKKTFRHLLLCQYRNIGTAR
# Sequence of Voltage-gated potassium channel subunit beta-2 (Rattus norvegicus) (P62483 whole entry, looked up): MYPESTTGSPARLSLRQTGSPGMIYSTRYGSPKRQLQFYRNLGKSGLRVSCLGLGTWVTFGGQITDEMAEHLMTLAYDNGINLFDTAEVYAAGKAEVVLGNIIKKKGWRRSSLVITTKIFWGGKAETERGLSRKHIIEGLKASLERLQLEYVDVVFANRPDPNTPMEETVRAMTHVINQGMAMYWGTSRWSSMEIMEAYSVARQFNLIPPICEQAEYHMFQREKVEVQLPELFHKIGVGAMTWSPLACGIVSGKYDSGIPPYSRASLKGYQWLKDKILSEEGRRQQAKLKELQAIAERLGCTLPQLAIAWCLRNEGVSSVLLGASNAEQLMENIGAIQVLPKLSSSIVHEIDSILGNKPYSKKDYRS
Compound,cell count [1],inhibition [1],inhibition of aggregation [2],nuclei count [2] [%],inhibition [3],nuclei count [3] [%],fluorescence slope [4],NADPH fluorescence slope [5],fluorescence slope [6],inhibition [7],inhibition [8]
CCOc1ccccc1CN1C(=O)c2ccccc2C1C(=O)NCC1CCCO1 (stereo not given),350,7.9% (inactive),6.8% (inactive),107,-214% (inactive),114,-0.585 (inactive),2.5e-05 (inactive),0.00509 (inactive),7.6% (inactive),5.52% (inactive)
CCC(=O)/C=C1\Sc2ccc(OC)cc2N1CCO,626,2.4% (inactive),-1.7% (inactive),93.6,-28.2% (inactive),85.1,-0.577 (inactive),-3.8e-05 (inactive),0.0067 (inactive),21.2% (inactive),9.17% (inactive)
CC1CCN(C(=O)C2CCN(S(=O)(=O)c3cnc[nH]3)CC2)CC1,464,2.5% (inactive),22% (inactive),90.5,-170% (inactive),116,-0.553 (inactive),-1.4e-05 (inactive),0.00577 (inactive),15.5% (inactive),19.2% (inactive)
CCC1Oc2ccccc2N(CC(=O)Nc2ccc(OC)cc2OC)C1=O (stereo not given),726,44.3% (active),-17.4% (inactive),117,-57% (inactive),127,-0.533 (inactive),-0.000132 (inactive),0.00464 (inactive),-2.59% (inactive),4.28% (inactive)
COc1ccc(S(=O)(=O)NC(CC(=O)NCc2ccco2)c2ccco2)cc1 (stereo not given),621,8.2% (inactive),0.5% (inactive),114,-67.3% (inactive),97.1,-0.566 (inactive),-3e-05 (inactive),0.00653 (inactive),19.3% (inactive),20.6% (inactive)
CC1CN(CC(O)COc2ccc(C(C)C)cc2)CC(C)O1 (stereo not given),812,-4.8% (inactive),7.5% (inactive),120,-54.5% (inactive),140,-0.534 (inactive),-0.000138 (inactive),0.0054 (inactive),-56.4% (inactive),98.7% (active)
O=C(N1CCCCCC1)N1CCN(C(=O)N2CCOCC2)CC1,437,-13.3% (inactive),7.7% (inactive),99.6,-24.8% (inactive),134,-0.563 (inactive),-1.7e-05 (inactive),0.00574 (inactive),3.08% (inactive),-6.18% (inactive)
CCC(c1nnc(SCC(=O)NCC2CCCO2)n1Cc1ccccc1)N(C)C (stereo not given),414,-5.7% (inactive),0.8% (inactive),52.5,-136% (inactive),110,-0.508 (inactive),-2.1e-05 (inactive),0.00548 (inactive),21% (inactive),25.8% (inactive)
O=C(O)c1ccc(-n2nnnc2Oc2ccccc2C(=O)N2CCOCC2)cc1,478,-20.3% (inactive),-2.2% (inactive),53.4,2.2% (inactive),89.9,-0.482 (inactive),-1.8e-05 (inactive),0.0048 (inactive),21% (inactive),12.5% (inactive)
O=C(Cn1cnc2sc(-c3ccccc3)cc2c1=O)N1CCOCC1,353,6.9% (inactive),15.6% (inactive),98.1,-123% (inactive),114,-0.445 (inactive),-4.1e-05 (inactive),0.00489 (inactive),6.22% (inactive),-5.03% (inactive)
CCn1ncc(C2=NOC(C(=O)N3CCC(C(N)=O)CC3)C2)c1C (stereo not given),846,-7.8% (inactive),-19.8% (inactive),105,-117% (inactive),109,-0.47 (inactive),3.7e-05 (inactive),0.00576 (inactive),-11.4% (inactive),-7.82% (inactive)
Cc1nn(-c2ccc(F)cc2)c2nc(N)c(C#N)c(-c3cccs3)c12,483,5.7% (inactive),3% (inactive),81.1,-126% (inactive),160,-0.437 (inactive),-1.4e-05 (inactive),0.00193 (inactive),12.4% (inactive),20.7% (inactive)
Cc1nnc(SCC(=O)NC(C)(C)C)n1CCc1ccccc1,677,2.8% (inactive),-3.9% (inactive),109,-20.1% (inactive),135,-0.512 (inactive),-4.5e-05 (inactive),0.00442 (inactive),11.7% (inactive),8.89% (inactive)
Cc1ccc(-n2nnnc2SCC(=O)N2CCc3ccccc3C2)cc1,526,-10.2% (inactive),-6.8% (inactive),104,-28.6% (inactive),148,-0.49 (inactive),8.4e-07 (inactive),0.00503 (inactive),8.66% (inactive),11% (inactive)
COC(=O)c1ccccc1NC(=O)Nc1cc(C)cc(C)n1,205,0.9% (inactive),-2.4% (inactive),71.9,10.8% (inactive),140,-0.504 (inactive),-2.5e-05 (inactive),0.00537 (inactive),6.32% (inactive),99% (active)
C=CCN1C(=O)/C(=C2/Sc3ccccc3N2C)SC1=Nc1c(C)n[nH]c1C,401,-0.2% (inactive),-18.2% (inactive),103,-70.1% (inactive),106,-0.519 (inactive),-2.3e-05 (inactive),0.00378 (inactive),12.6% (inactive),10.1% (inactive)
Cn1c(=O)n(C)c2cc(CNc3ccc(N4CCOCC4)c(C(=O)O)c3)ccc21,350,-0.2% (inactive),3% (inactive),107,-9.8% (inactive),110,-0.423 (inactive),0.00012 (inactive),0.00799 (inactive),13.1% (inactive),5.3% (inactive)
Cc1ccccc1CN1CCN(CC(=O)NCc2ccco2)C1=O,395,-1.7% (inactive),-11.1% (inactive),97.3,-7.2% (inactive),109,-0.511 (inactive),-0.000109 (inactive),0.00663 (inactive),23.3% (inactive),22.7% (inactive)
Cc1ccc(-c2nn(C)c(=O)c3ccccc23)cc1S(=O)(=O)N1CCOCC1,595,-10.5% (inactive),-24.4% (inactive),101,-64.2% (inactive),102,-0.511 (inactive),-2.7e-05 (inactive),0.0045 (inactive),8.97% (inactive),30.3% (inactive)
CCCCCCNC(=O)Cc1c(O)c2ccccc2[nH]c1=O,342,3.2% (inactive),-12.8% (inactive),122,20.8% (inactive),103,-0.354 (inactive),-5.1e-05 (inactive),0.0051 (inactive),9.96% (inactive),16.8% (inactive)
